This is an account of results in ChEMBL document CHEMBL1133105, “Antimalarial, antitrypanosomal, and antileishmanial activities and cytotoxicity of bis(9-amino-6-chloro-2-methoxyacridines): influence of the linker” (J Med Chem, 2000).

Each structure is given as a SMILES string.

For orientation: IC50 means the concentration that gives 50% inhibition.

One assay concerns Trypanosoma brucei. The assay can be described thus: Percentage of activity against Trypanosoma brucei at 6.25 uM. Format: functional.
Details: not given
The essentials: (§1)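 Bloodstream-form T. brucei in HMI-9 medium, 10 000 parasites/well, exposed to 12.5, 6.25, 3.13 and 1.56 µM drug for 4 days. Read-out is % inhibition of parasite multiplication. Macrophage toxicity judged on mouse primary peritoneal macrophages.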
Consider `COc1ccc2nc3cc(Cl)ccc3c(NCCCN(CCCNc3c4ccc(Cl)cc4nc4ccc(OC)cc34)C(=O)CCN3CCCCC3)c2c1`, for which the “Inhibition of parasite multiplication” value is on record as 100%.
With `COc1ccc2nc3cc(Cl)ccc3c(NCCCCNc3c4ccc(Cl)cc4nc4ccc(OC)cc34)c2c1`, the “Inhibition of parasite multiplication” value is recorded as 100%.

A further assay relates to Trypanosoma cruzi. Kind of assay: In Vitro evaluation for the percentage of activity towards Trypanosoma cruzi at 3.13 uM Concentration; Toxic upon mouse primary peritoneal macrophages. Format: functional, organism-based.
Details: not given
The essentials: (§2)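 Mouse peritoneal macrophages, 30 000/well, infected after 24 h with about 100 000 T. cruzi trypomastigotes per well plus 2-fold drug dilutions (12.5–1.56 µM). Incubated 4 days at 37 °C, 5% CO2. Methanol-fixed, Giemsa-stained and scored microscopically as % reduction of total parasite load (free trypomastigotes plus intracellular amastigotes) versus untreated controls.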
For `COc1ccc2nc3cc(Cl)ccc3c(NCCCN(CCCNc3c4ccc(Cl)cc4nc4ccc(OC)cc34)C(=O)CCN3CCCCC3)c2c1`, the Cytotoxicity result was “Toxic”.
The same measure, in the same setting: under `COc1ccc2nc3cc(Cl)ccc3c(NCCCCNc3c4ccc(Cl)cc4nc4ccc(OC)cc34)c2c1` stands “Toxic”.

The test system of another assay is Trypanosoma cruzi. Kind of assay: Percentage of activity against Trypanosoma cruzi at 12.5 uM; Toxic upon mouse primary peritoneal macrophages. Format: functional, organism-based.
Details: not given
The method, boiled down:
as §2
As to `COc1ccc2nc3cc(Cl)ccc3c(NCCCN(CCCNc3c4ccc(Cl)cc4nc4ccc(OC)cc34)C(=O)CCN3CCCCC3)c2c1`, the Cytotoxicity result is “Toxic”.
Still for that read-out and setting: under `COc1ccc2nc3cc(Cl)ccc3c(NCCCCNc3c4ccc(Cl)cc4nc4ccc(OC)cc34)c2c1` stands “Toxic”.

Another assay concerns Trypanosoma brucei. Kind of assay: Percentage of activity against Trypanosoma brucei at 3.13 uM. Format: functional.
Details: not given
The essentials: as §1
In turn, `COc1ccc2nc3cc(Cl)ccc3c(NCCCN(CCCNc3c4ccc(Cl)cc4nc4ccc(OC)cc34)C(=O)CCN3CCCCC3)c2c1` yielded a Parasite growth inhibition of 100%.
The molecule `COc1ccc2nc3cc(Cl)ccc3c(NCCCCNc3c4ccc(Cl)cc4nc4ccc(OC)cc34)c2c1` had a Parasite growth inhibition of 100%.

Another assay relates to Trypanosoma cruzi. Kind of assay: Percentage of activity against Trypanosoma cruzi at 1.56 uM. Format: functional.
Details: not given
The essentials: as §2
Take `COc1ccc2nc3cc(Cl)ccc3c(NCCCN(CCCNc3c4ccc(Cl)cc4nc4ccc(OC)cc34)C(=O)CCN3CCCCC3)c2c1`: the Parasite load reduction came out at 40%.
Same read-out and setting: under `COc1ccc2nc3cc(Cl)ccc3c(NCCCCNc3c4ccc(Cl)cc4nc4ccc(OC)cc34)c2c1` stands 90%.

A further assay concerns Leishmania infantum. Kind of assay: In Vitro evaluation for the percentage of activity towards Leishmania infantum at 3.13 uM Concentration; Toxic upon mouse primary peritoneal macrophages. Format: functional, organism-based.
Details: not given
The method, boiled down: (§3)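 Starch-stimulated mouse peritoneal macrophages, 30 000/well, infected after 24 h with spleen-derived L. infantum amastigotes (10:1) together with 2-fold drug dilutions (12.5–1.56 µM). Incubated 7 days at 37 °C, 5% CO2. Wright-stained slides scored microscopically as % reduction of total parasite load or of infected macrophages. Uninfected treated cultures judged microscopically for macrophage toxicity.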
As for `COc1ccc2nc3cc(Cl)ccc3c(NCCCN(CCCNc3c4ccc(Cl)cc4nc4ccc(OC)cc34)C(=O)CCN3CCCCC3)c2c1`, the Cytotoxicity entry is “Toxic”.
For `COc1ccc2nc3cc(Cl)ccc3c(NCCCCNc3c4ccc(Cl)cc4nc4ccc(OC)cc34)c2c1`, the Cytotoxicity result was “Toxic”.

A further assay deals with Trypanosoma cruzi. Kind of assay: In Vitro evaluation for the percentage of activity towards Trypanosoma cruzi at 6.25 uM Concentration; Toxic upon mouse primary peritoneal macrophages. Format: functional, organism-based.
Details: not given
The method, boiled down:
as §2
With `COc1ccc2nc3cc(Cl)ccc3c(NCCCN(CCCNc3c4ccc(Cl)cc4nc4ccc(OC)cc34)C(=O)CCN3CCCCC3)c2c1`, the Cytotoxicity entry was “Toxic”.
Consider `COc1ccc2nc3cc(Cl)ccc3c(NCCCCNc3c4ccc(Cl)cc4nc4ccc(OC)cc34)c2c1`, for which the Cytotoxicity entry was “Toxic”.

For a further assay, the system named is Leishmania infantum. The assay can be described thus: Percentage of activity against Leishmania infantum at 12.5 uM Concentration; Toxic upon mouse primary peritoneal macrophages. Format: functional, organism-based.
Details: not given
The method, boiled down:
as §3
In the case of `COc1ccc2nc3cc(Cl)ccc3c(NCCCN(CCCNc3c4ccc(Cl)cc4nc4ccc(OC)cc34)C(=O)CCN3CCCCC3)c2c1`, the Cytotoxicity result was “Toxic”.
Same read-out and setting: under `COc1ccc2nc3cc(Cl)ccc3c(NCCCCNc3c4ccc(Cl)cc4nc4ccc(OC)cc34)c2c1` stands “Toxic”.

The next assay concerns MRC5. The assay can be described thus: Cytotoxicity on MRC-5 cells at 6.25 uM. As to conditions: Homo sapiens. Format: functional. The method, boiled down:
(§4)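 MRC-5 human diploid embryonic lung cells seeded at 5 000/well, washed after 24 h, then given 2-fold drug dilutions (25, 12.5, 6.25, 3.13 µM) in RPMI + 5% FCS, final DMSO below 0.5%. Incubated 7 days at 37 °C, 5% CO2. MTT colorimetric read-out, scored as % reduction of absorbance at 540 nm versus untreated controls.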
Molecule `COc1ccc2nc3cc(Cl)ccc3c(NCCCN(CCCNc3c4ccc(Cl)cc4nc4ccc(OC)cc34)C(=O)CCN3CCCCC3)c2c1` had a cytotoxicity at 6.25 µM of 57%.
Regarding `COc1ccc2nc3cc(Cl)ccc3c(NCCCCNc3c4ccc(Cl)cc4nc4ccc(OC)cc34)c2c1`, the cytotoxicity at 6.25 µM stood at 100%.

In the next assay the test system is MRC5. The assay can be described thus: Cytotoxicity on MRC-5 cells at 25 uM. As to conditions: Homo sapiens. Format: functional. The method, boiled down:
as §4
In turn, `COc1ccc2nc3cc(Cl)ccc3c(NCCCN(CCCNc3c4ccc(Cl)cc4nc4ccc(OC)cc34)C(=O)CCN3CCCCC3)c2c1` returned a cytotoxicity at 25 µM of 78%.
Still for that read-out and setting: under `COc1ccc2nc3cc(Cl)ccc3c(NCCCCNc3c4ccc(Cl)cc4nc4ccc(OC)cc34)c2c1` stands 100%.

The subject of the next assay is Leishmania infantum. The assay can be described thus: In Vitro evaluation for the percentage of activity towards Leishmania infantum at 1.56 uM Concentration; Toxic upon mouse primary peritoneal macrophages. Format: functional, organism-based.
Details: not given
The essentials: as §3
For the molecule `COc1ccc2nc3cc(Cl)ccc3c(NCCCN(CCCNc3c4ccc(Cl)cc4nc4ccc(OC)cc34)C(=O)CCN3CCCCC3)c2c1`, the Cytotoxicity entry was “Toxic”.
Still for that read-out and setting: under `COc1ccc2nc3cc(Cl)ccc3c(NCCCCNc3c4ccc(Cl)cc4nc4ccc(OC)cc34)c2c1` stands “Toxic”.

A further assay deals with Leishmania infantum. The assay can be described thus: Percentage of activity against Leishmania infantum at 6.25 uM; Toxic upon mouse primary peritoneal macrophages. Format: functional, organism-based.
Details: not given
The method, boiled down:
as §3
Turning to `COc1ccc2nc3cc(Cl)ccc3c(NCCCN(CCCNc3c4ccc(Cl)cc4nc4ccc(OC)cc34)C(=O)CCN3CCCCC3)c2c1`, the Cytotoxicity result was “Toxic”.
Same read-out and setting: the entry for `COc1ccc2nc3cc(Cl)ccc3c(NCCCCNc3c4ccc(Cl)cc4nc4ccc(OC)cc34)c2c1` is “Toxic”.

A further assay concerns MRC5. Kind of assay: Cytotoxicity on MRC-5 cells at 3.13 uM. Format: functional. As to conditions: Homo sapiens. The method, boiled down:
as §4
For the molecule `COc1ccc2nc3cc(Cl)ccc3c(NCCCN(CCCNc3c4ccc(Cl)cc4nc4ccc(OC)cc34)C(=O)CCN3CCCCC3)c2c1`, the cytotoxicity at 3.13 µM was 42%.
Same read-out and setting: under `COc1ccc2nc3cc(Cl)ccc3c(NCCCCNc3c4ccc(Cl)cc4nc4ccc(OC)cc34)c2c1` stands 100%.

In a further assay the test system is Plasmodium falciparum. Kind of assay: In vitro sensitivity for Plasmodium falciparum FcB1R. Format: functional, organism-based.
Details: not given
The essentials:
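Asynchronous P. falciparum cultures in human erythrocytes (0.5% parasitemia, 1% haematocrit) exposed to serially diluted drug for 24 h at 37 °C. [3H]hypoxanthine (0.5 µCi/well) then added for a further 24 h. Uptake compared with drug-free controls on the same plate. IC50 taken from the concentration–response curve, averaged over independent experiments. DMSO ≤0.1%.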
As to `COc1ccc2nc3cc(Cl)ccc3c(NCCCN(CCCNc3c4ccc(Cl)cc4nc4ccc(OC)cc34)C(=O)CCN3CCCCC3)c2c1`, the half-maximal inhibitory concentration (IC50) turned out to be 67 nM.
Same read-out and setting: the figure for `COc1ccc2nc3cc(Cl)ccc3c(NCCCCNc3c4ccc(Cl)cc4nc4ccc(OC)cc34)c2c1` is 18 nM.

A further assay relates to Trypanosoma brucei. Kind of assay: Percentage of activity against Trypanosoma brucei at 1.56 uM.
Details: not given
Format: functional. The method, boiled down:
as §1
As for `COc1ccc2nc3cc(Cl)ccc3c(NCCCN(CCCNc3c4ccc(Cl)cc4nc4ccc(OC)cc34)C(=O)CCN3CCCCC3)c2c1`, the “Percent inhibition of parasite multiplication” value came out at 100%.
On to `COc1ccc2nc3cc(Cl)ccc3c(NCCCCNc3c4ccc(Cl)cc4nc4ccc(OC)cc34)c2c1`, for which the “Percent inhibition of parasite multiplication” value worked out at 100%.

For a further assay, the system named is Trypanosoma brucei. Kind of assay: Percentage of activity against Trypanosoma brucei at 12.5 uM. Format: functional.
Details: not given
The essentials:
as §1
Regarding `COc1ccc2nc3cc(Cl)ccc3c(NCCCCNc3c4ccc(Cl)cc4nc4ccc(OC)cc34)c2c1`, the “Inhibition of parasite multiplication” value was 100%.

The next assay has as its system MRC5. The assay can be described thus: Cytotoxicity on MRC-5 cells at 12.5 uM. Format: functional. As to conditions: Homo sapiens. The method, boiled down: as §4
`COc1ccc2nc3cc(Cl)ccc3c(NCCCN(CCCNc3c4ccc(Cl)cc4nc4ccc(OC)cc34)C(=O)CCN3CCCCC3)c2c1` came in with a cytotoxicity at 12.5 µM of 71%.
Still for that read-out and setting: the figure for `COc1ccc2nc3cc(Cl)ccc3c(NCCCCNc3c4ccc(Cl)cc4nc4ccc(OC)cc34)c2c1` is 100%.
